Test results: ChEMBL document CHEMBL3297663, “Synthesis and evaluation of (E)-2-(acrylamido)cyclohex-1-enecarboxylic acid derivatives as HCA1, HCA2, and HCA3 receptor agonists” (Bioorg Med Chem, 2014)
The source made the active and inactive calls. The calls are words filed in the database; no cut-off is given here.

Key:
Format in all cases: functional, cell-based
[1] = molecular target: Hydroxycarboxylic acid receptor 3 (Homo sapiens) (UniProt P49019); assay: Agonist activity at human HCA3 receptor expressed in Flp-In-293 cells assessed as inhibition of forskolin-induced cAMP accumulation at 50 uM after 30 mins
How it was run: (§1)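 Flp-In-293 cells stably transfected with HCA receptor plasmids were plated at 10,000 cells/well. They were stimulated with forskolin plus compound for 30 min in PBS with 2% BSA and 0.5 mM IBMX. Inhibition of cAMP accumulation at a single compound concentration is expressed as % of the forskolin-stimulated level (set to 100%). Values are mean ± SD of at least three experiments, each in duplicate.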

[2] = molecular target: T1, Hydroxycarboxylic acid receptor 2 (Homo sapiens, UniProt Q8TDS4); assay: Agonist activity at human HCA2 receptor expressed in Flp-In-293 cells assessed as inhibition of forskolin-induced cAMP accumulation after 30 mins
How it was run: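 EC50 values come from an intracellular cAMP assay in Flp-In-293 cells stably expressing the receptor (10,000 cells/well). Cells were co-incubated 30 min with forskolin and compound in PBS, 2% BSA and 0.5 mM IBMX. Values are mean ± SD of at least three experiments, each in duplicate.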

[3] = molecular target: Hydroxycarboxylic acid receptor 1 (Homo sapiens) (UniProt Q9BXC0); assay: Agonist activity at human HCA1 receptor expressed in Flp-In-293 cells assessed as inhibition of forskolin-induced cAMP accumulation at 50 uM after 30 mins; how it was run: as §1
[4] = molecular target: Hydroxycarboxylic acid receptor 3 (Homo sapiens) (UniProt P49019); assay: Agonist activity at human HCA3 receptor expressed in Flp-In-293 cells assessed as inhibition of forskolin-induced cAMP accumulation up to 50 uM after 30 mins
How it was run: (§2)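 Stable HCA-expressing Flp-In-293 cells (10,000/well) were treated with compound plus forskolin for 30 min in PBS containing 2% BSA and 0.5 mM IBMX. The value is the maximal % inhibition of forskolin-stimulated cAMP, with the forskolin-only level taken as 100%. Data are mean ± SD from at least three experiments, each in duplicate.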

[5] = molecular target: Hydroxycarboxylic acid receptor 1 (Homo sapiens) (UniProt Q9BXC0); assay: Agonist activity at human HCA1 receptor expressed in Flp-In-293 cells assessed as inhibition of forskolin-induced cAMP accumulation up to 50 uM after 30 mins; how it was run: as §2
[6] = molecular target: T1, Hydroxycarboxylic acid receptor 2; assay: Agonist activity at human HCA2 receptor expressed in Flp-In-293 cells assessed as inhibition of forskolin-induced cAMP accumulation at 50 uM after 30 mins; how it was run: as §1
[7] = molecular target: T1, Hydroxycarboxylic acid receptor 2; assay: Agonist activity at human HCA2 receptor expressed in Flp-In-293 cells assessed as inhibition of forskolin-induced cAMP accumulation up to 50 uM after 30 mins; how it was run: as §2

Chain of Hydroxycarboxylic acid receptor 3 (Homo sapiens) (P49019 whole entry): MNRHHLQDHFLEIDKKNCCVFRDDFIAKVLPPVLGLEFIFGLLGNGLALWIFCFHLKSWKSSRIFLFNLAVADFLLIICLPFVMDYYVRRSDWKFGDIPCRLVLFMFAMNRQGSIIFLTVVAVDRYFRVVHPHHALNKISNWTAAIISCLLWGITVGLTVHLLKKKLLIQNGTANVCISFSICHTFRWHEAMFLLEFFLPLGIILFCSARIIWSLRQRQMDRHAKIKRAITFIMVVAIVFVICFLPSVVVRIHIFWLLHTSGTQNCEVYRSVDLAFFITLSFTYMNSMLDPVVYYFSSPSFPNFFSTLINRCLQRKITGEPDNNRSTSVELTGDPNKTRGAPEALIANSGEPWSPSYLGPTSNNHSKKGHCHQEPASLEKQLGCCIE
T1 sequence (Q8TDS4 whole entry): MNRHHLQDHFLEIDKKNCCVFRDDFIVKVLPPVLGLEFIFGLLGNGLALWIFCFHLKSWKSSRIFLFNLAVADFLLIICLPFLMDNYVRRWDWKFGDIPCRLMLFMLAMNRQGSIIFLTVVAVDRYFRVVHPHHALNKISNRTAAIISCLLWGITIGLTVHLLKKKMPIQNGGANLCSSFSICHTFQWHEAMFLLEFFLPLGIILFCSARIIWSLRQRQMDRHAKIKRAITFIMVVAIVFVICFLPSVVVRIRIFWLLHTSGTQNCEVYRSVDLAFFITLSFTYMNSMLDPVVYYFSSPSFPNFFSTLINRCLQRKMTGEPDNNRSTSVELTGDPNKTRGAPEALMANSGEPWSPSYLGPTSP
Chain of Hydroxycarboxylic acid receptor 1 (Homo sapiens) (Q9BXC0 whole entry): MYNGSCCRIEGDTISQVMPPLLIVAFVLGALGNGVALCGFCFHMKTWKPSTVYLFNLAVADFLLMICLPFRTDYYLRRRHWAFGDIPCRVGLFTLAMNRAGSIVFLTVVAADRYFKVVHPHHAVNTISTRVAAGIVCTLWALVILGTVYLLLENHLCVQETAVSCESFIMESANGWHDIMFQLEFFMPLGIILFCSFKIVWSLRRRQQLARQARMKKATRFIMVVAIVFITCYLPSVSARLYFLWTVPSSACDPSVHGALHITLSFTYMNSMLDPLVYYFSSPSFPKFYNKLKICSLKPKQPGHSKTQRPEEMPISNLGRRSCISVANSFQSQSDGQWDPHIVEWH

| Compound | inhibition [1] [%] | EC50 [2] [µM] | Emax [2] [%] | inhibition [3] [%] | inhibition [4] | inhibition [5] | inhibition [6] [%] | inhibition [7] |
| --- | --- | --- | --- | --- | --- | --- | --- | --- |
| COc1ccc(/C=C/C(=O)NC2=C(C(=O)O)CCCC2)c(Cl)c1OC | 48 | 26.3 | 95 | 36 | – | – | – | – |
| COc1ccc2nc(Cl)c(/C=C/C(=O)NC3=C(C(=O)O)CCCC3)cc2c1 | – | 6.3 | 86 | 21 | inactive | – | – | – |
| O=C(/C=C/c1ccc2ccccc2n1)NC1=C(C(=O)O)CCCC1 | – | 4.1 | 99 | – | inactive | inactive | – | – |
| O=C(/C=C/C#Cc1ccccc1)NC1=C(C(=O)O)CCCC1 | 56 | 3.6 | 90 | – | – | inactive | – | – |
| O=C(CCc1ccc2ccccc2c1)NC1=C(C(=O)O)CCCC1 | 66 | 8.3 | 97 | 41 | – | – | – | – |
| O=C(CCc1ccc2ncccc2c1)NC1=C(C(=O)O)CCCC1 | 60 | – | – | 26 | – | – | 70 | – |
| O=C(/C=C/c1cc2ccccc2nc1Cl)NC1=C(C(=O)O)CCCC1 | 52 | 27.4 | 79 | 37 | – | – | – | – |
| O=C(/C=C/c1cc2c(cc1Br)OCO2)NC1=C(C(=O)O)CCCC1 | 54 | – | – | – | – | inactive | 24 | – |
| COc1cc(/C=C/C(=O)NC2=C(C(=O)O)CCCC2)cc(Br)c1OC | 46 | – | – | – | – | inactive | 23 | – |
| COc1cc2nc(/C=C/C(=O)NC3=C(C(=O)O)CCCC3)ccc2c(OC)c1OC | 61 | – | – | 38 | – | – | 53 | – |
| O=C(/C=C/c1ccc2c(c1)OCO2)NC1=C(C(=O)O)CCCC1 | 26 | 5.8 | 83 | – | – | inactive | – | – |
| O=C(CCc1ccc2c(c1)OCO2)NC1=C(C(=O)O)CCCC1 | 62 | 51.6 | 85 | 28 | – | – | – | – |
| Cc1ccc2cc(CCC(=O)NC3=C(C(=O)O)CCCC3)ccc2n1 | 54 | 36.4 | 82 | 23 | – | – | – | – |
| Cc1ccc2cc(/C=C/C(=O)NC3=C(C(=O)O)CCCC3)ccc2n1 | – | – | – | – | inactive | inactive | – | inactive |
| O=C(O)C1=C(NC(=O)[C@H]2C[C@H]2c2ccc3ccccc3c2)CCCC1 (racemic) | – | – | – | – | inactive | inactive | 34 | – |
| O=C(/C=C/c1cc2c(cc1Cl)OCO2)NC1=C(C(=O)O)CCCC1 | 59 | – | – | 34 | – | – | 17 | – |

| Compound | inhibition [1] [%] | EC50 [2] [µM] | Emax [2] [%] | inhibition [3] [%] | inhibition [4] | inhibition [5] | inhibition [6] [%] | inhibition [7] |
| --- | --- | --- | --- | --- | --- | --- | --- | --- |
| O=C(/C=C/c1ccc2cc(O)ccc2c1)NC1=C(C(=O)O)CCCC1 | – | 1.4 | 96 | – | inactive | inactive | – | – |
| O=C(CCc1cccc2cccnc12)NC1=C(C(=O)O)CCCC1 | 55 | – | – | – | – | inactive | 60 | – |
| O=C(/C=C/c1cccc2cccnc12)NC1=C(C(=O)O)CCCC1 | 54 | – | – | – | – | inactive | – | inactive |
| O=C(/C=C/c1ccc2ccccc2c1)NC1=C(C(=O)O)CCCC1 | – | 4.5 | 94 | 14 | inactive | – | – | – |
| O=C(/C=C/c1ccc2ncccc2c1)NC1=C(C(=O)O)CCCC1 | 39 | – | – | 24 | – | – | 68 | – |
| O=C(/C=C/c1ccc2c(c1)OCCO2)NC1=C(C(=O)O)CCCC1 | 66 | 6.8 | 93 | – | – | inactive | – | – |
| O=C(O)C1=C(NC(=O)[C@@H]2C[C@H]2c2ccc3ccccc3c2)CCCC1 (racemic) | 55 | 12.5 | 96 | 40 | – | – | – | – |
| COc1ccc2cc(/C=C/C(=O)NC3=C(C(=O)O)CCCC3)ccc2c1 | – | – | – | 26 | inactive | – | – | inactive |
| O=C(/C=C/c1ccnc2ccccc12)NC1=C(C(=O)O)CCCC1 | – | – | – | – | inactive | inactive | – | inactive |
| O=C(C#Cc1ccc2cc(O)ccc2c1)NC1=C(C(=O)O)CCCC1 | – | 0.9 | 98 | – | inactive | inactive | – | – |
| COc1ccc(/C=C/C(=O)NC2=C(C(=O)O)CCCC2)cc1OC | 58 | – | – | 31 | – | – | 51 | – |
| O=C(CCc1ccc2cc(O)ccc2c1)NC1=C(C(=O)O)CCCC1 | – | 1.9 | 97 | 26 | inactive | – | – | – |
| O=C(/C=C/c1ccc2cccc(O)c2n1)NC1=C(C(=O)O)CCCC1 | – | – | – | – | inactive | inactive | 27 | – |
| COc1ccc2nc(Cl)c(CCC(=O)NC3=C(C(=O)O)CCCC3)cc2c1 | 53 | 4.1 | 91 | 24 | – | – | – | – |
| COc1nc2ccccc2cc1/C=C/C(=O)NC1=C(C(=O)O)CCCC1 | 58 | – | – | 27 | – | – | 59 | – |
